# Assay results as given in ChEMBL document CHEMBL4145690, “Rational Design and Structure Validation of a Novel Peptide Inhibitor of the Adenomatous-Polyposis-Coli (APC)-Rho-Guanine-Nucleotide-Exchange-Factor-4 (Asef) Interaction” (J Med Chem, 2018).
# *1 amine or outer side, *2 acyl side, *3 side chain or, on linkers, in order; H or OH if unused. Where a SMILES comes first, the peptide text is derived from it. [ ]: non-standard residue; d: D form. The star is where a group is joined. Ala(4-thiazolyl) = N[C@@H](Cc1cscn1)C(=O)O; Leu(4,5-dehydro) = C=C(C)C[C@H](N)C(=O)O; X1 = O=C([C@H](Cc1ccc(Br)s1)N[*:1])[*:2]; Ala(2-furyl) = N[C@@H](Cc1ccco1)C(=O)O; Ala(cHept) = N[C@@H](CC1CCCCCC1)C(=O)O; 1Nal = N[C@@H](Cc1cccc2ccccc12)C(=O)O; 2Nal = N[C@@H](Cc1ccc2ccccc2c1)C(=O)O; Ala(cPent) = N[C@@H](CC1CCCC1)C(=O)O; Met(O2) = CS(=O)(=O)CC[C@H](N)C(=O)O; Gly(octyl) = CCCCCCCC[C@H](N)C(=O)O; Gly(cPent) = N[C@H](C(=O)O)C1CCCC1; Ala(cPr) = N[C@@H](CC1CC1)C(=O)O; Met(O) = CS(=O)CC[C@H](N)C(=O)O; 2Thi = N[C@@H](Cc1cccs1)C(=O)O; 3Thi = N[C@@H](Cc1ccsc1)C(=O)O; Cha = N[C@@H](CC1CCCCC1)C(=O)O; Aic = NC1(C(=O)O)Cc2ccccc2C1; Cba = N[C@@H](CC1CCC1)C(=O)O; Chg = N[C@H](C(=O)O)C1CCCCC1; Phg = N[C@H](C(=O)O)c1ccccc1; Tle = CC(C)(C)[C@H](N)C(=O)O; Ac8c = NC1(C(=O)O)CCCCCCC1; Pra = C#CC[C@H](N)C(=O)O; Cbz = O=C(OCc1ccccc1)*
# Target: Adenomatous polyposis coli protein (Homo sapiens, UniProt P25054)
# Experiment: Binding affinity to APC protein (303 to 739 residues) (unknown origin) incubated for 60 mins followed by probe addition and measured after 60 mins by competitive fluorescence polarization assay
# In short: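 Peptide in DMSO preincubated with protein 60 min at room temperature with shaking; probe added, then 60 min more. Controls: blank, tracer only, complex only. IC50 from dose-response curves, mean of three independent experiments.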
# Sequence of Adenomatous polyposis coli protein (P25054 whole entry, the tested form may be a part): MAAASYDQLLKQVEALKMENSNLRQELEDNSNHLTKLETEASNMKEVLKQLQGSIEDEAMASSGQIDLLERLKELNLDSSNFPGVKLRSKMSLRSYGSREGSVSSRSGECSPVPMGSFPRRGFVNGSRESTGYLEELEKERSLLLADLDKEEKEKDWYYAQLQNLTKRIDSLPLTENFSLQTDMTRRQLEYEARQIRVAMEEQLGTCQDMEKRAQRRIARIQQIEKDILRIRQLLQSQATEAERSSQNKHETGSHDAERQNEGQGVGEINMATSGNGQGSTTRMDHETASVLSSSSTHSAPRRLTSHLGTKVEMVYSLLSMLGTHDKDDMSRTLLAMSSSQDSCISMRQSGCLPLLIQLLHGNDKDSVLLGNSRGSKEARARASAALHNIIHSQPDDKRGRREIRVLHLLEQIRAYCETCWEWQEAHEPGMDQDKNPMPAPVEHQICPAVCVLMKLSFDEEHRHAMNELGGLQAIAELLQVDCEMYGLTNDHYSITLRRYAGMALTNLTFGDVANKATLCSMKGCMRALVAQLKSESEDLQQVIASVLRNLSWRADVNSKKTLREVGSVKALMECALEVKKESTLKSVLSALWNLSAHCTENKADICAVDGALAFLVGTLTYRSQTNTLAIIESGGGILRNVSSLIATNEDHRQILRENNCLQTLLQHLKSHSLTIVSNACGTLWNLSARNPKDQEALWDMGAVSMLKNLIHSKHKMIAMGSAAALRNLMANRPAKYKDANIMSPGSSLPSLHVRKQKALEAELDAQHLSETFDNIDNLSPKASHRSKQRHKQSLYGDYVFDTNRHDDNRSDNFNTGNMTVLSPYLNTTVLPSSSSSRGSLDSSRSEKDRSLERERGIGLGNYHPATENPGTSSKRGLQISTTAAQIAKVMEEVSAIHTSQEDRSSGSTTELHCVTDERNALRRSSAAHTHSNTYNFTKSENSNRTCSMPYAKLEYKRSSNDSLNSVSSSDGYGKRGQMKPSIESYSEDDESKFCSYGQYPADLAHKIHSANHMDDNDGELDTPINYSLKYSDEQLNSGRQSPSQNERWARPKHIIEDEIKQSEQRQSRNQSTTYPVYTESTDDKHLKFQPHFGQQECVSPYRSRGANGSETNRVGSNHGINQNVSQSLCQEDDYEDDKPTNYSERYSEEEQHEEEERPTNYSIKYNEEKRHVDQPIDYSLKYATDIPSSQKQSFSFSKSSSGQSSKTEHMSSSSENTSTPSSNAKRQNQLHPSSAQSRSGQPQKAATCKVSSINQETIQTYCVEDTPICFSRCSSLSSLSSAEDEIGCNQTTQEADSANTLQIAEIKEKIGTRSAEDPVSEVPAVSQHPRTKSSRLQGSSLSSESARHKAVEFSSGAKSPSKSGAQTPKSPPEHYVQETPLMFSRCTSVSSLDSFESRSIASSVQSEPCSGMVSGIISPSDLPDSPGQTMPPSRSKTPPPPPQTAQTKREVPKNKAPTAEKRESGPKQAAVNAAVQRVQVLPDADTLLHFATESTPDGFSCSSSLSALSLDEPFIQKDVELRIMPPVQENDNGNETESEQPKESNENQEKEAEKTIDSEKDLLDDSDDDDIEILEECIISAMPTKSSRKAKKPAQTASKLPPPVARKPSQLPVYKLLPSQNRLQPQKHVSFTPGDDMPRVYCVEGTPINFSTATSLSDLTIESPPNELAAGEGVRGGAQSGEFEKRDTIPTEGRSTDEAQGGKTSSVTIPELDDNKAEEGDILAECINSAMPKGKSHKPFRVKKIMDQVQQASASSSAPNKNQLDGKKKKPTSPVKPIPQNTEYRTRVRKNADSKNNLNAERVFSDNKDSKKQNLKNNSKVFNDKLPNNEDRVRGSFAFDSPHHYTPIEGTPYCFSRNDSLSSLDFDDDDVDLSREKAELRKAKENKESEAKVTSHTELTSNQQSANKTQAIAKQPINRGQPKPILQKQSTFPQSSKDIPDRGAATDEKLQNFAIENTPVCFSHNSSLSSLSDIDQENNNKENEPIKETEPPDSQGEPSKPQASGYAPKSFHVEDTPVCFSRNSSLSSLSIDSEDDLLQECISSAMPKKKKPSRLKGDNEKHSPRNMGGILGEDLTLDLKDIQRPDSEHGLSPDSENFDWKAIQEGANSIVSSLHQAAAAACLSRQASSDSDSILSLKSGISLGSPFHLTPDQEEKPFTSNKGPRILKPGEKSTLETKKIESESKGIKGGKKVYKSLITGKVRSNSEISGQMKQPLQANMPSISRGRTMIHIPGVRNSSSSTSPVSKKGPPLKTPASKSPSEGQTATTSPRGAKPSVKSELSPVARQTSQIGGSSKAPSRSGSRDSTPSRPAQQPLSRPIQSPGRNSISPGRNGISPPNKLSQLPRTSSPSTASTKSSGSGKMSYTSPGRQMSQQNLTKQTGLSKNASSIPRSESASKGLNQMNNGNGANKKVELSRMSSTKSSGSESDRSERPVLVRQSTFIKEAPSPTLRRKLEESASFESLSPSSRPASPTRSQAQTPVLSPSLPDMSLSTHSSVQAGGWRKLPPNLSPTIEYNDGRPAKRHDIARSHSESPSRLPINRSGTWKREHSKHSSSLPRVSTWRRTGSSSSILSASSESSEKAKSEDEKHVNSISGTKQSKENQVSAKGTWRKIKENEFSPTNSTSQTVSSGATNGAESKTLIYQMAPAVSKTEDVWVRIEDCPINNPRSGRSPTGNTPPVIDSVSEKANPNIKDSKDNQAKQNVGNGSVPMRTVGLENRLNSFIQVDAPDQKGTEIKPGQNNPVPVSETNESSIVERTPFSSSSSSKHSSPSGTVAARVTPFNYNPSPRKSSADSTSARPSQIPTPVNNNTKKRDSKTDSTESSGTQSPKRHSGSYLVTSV
row,IC50,SMILES
1,2.01 µM,CC(C)C[C@H](NC(=O)[C@@H](NC(=O)[C@H](CCC(=O)O)NC(=O)CNC(=O)[C@H](C)NC(=O)OCc1ccccc1)[C@H](C)O)C(=O)N[C@@H](Cc1ccc(O)cc1)C(=O)N[C@@H](CCC(=O)O)C(N)=O
2,0.57 µM,C[C@H](NC(=O)OCc1ccccc1)C(=O)NCC(=O)N[C@@H](CCC(=O)O)C(=O)N[C@@H](C)C(=O)N[C@@H](CC1CCCC1)C(=O)N[C@@H](Cc1ccc(O)cc1)C(=O)N[C@@H](CCC(=O)O)C(N)=O (Cbz-AGEA[Ala(cPent)]YE-NH2)
3,1.51 µM,CC(C)C[C@H](NC(=O)[C@H](CS)NC(=O)[C@H](CCC(=O)O)NC(=O)CNC(=O)[C@H](C)NC(=O)OCc1ccccc1)C(=O)N[C@@H](Cc1ccc(O)cc1)C(=O)N[C@@H](CCC(=O)O)C(N)=O (Cbz-AGECLYE-NH2)
4,6.35 µM,CC(C)C[C@H](NC(=O)[C@H](CC(=O)O)NC(=O)[C@H](CCC(=O)O)NC(=O)CNC(=O)[C@H](C)NC(=O)OCc1ccccc1)C(=O)N[C@@H](Cc1ccc(O)cc1)C(=O)N[C@@H](CCC(=O)O)C(N)=O (Cbz-AGEDLYE-NH2)
5,5.19 µM,CC(C)C[C@H](NC(=O)[C@H](CC(N)=O)NC(=O)[C@H](CCC(=O)O)NC(=O)CNC(=O)[C@H](C)NC(=O)OCc1ccccc1)C(=O)N[C@@H](Cc1ccc(O)cc1)C(=O)N[C@@H](CCC(=O)O)C(N)=O (Cbz-AGENLYE-NH2)
6,4.36 µM,C[C@H](NC(=O)OCc1ccccc1)C(=O)NCC(=O)N[C@@H](CCC(=O)O)C(=O)N[C@@H](CO)C(=O)N[C@@H](Cc1ccccc1)C(=O)N[C@@H](Cc1ccc(O)cc1)C(=O)N[C@@H](CCC(=O)O)C(N)=O (Cbz-AGESFYE-NH2)
7,109 µM,C[C@H](NC(=O)OCc1ccccc1)C(=O)NCC(=O)N[C@@H](CCC(=O)O)C(=O)N[C@@H](CO)C(=O)NCC(=O)N[C@@H](Cc1ccc(O)cc1)C(=O)N[C@@H](CCC(=O)O)C(N)=O (Cbz-AGESGYE-NH2)
8,50.6 µM,C[C@H](NC(=O)OCc1ccccc1)C(=O)NCC(=O)N[C@@H](CCC(=O)O)C(=O)N[C@@H](CO)C(=O)N[C@@H](Cc1c[nH]cn1)C(=O)N[C@@H](Cc1ccc(O)cc1)C(=O)N[C@@H](CCC(=O)O)C(N)=O (Cbz-AGESHYE-NH2)
9,3.85 µM,CC[C@H](C)[C@H](NC(=O)[C@H](CO)NC(=O)[C@H](CCC(=O)O)NC(=O)CNC(=O)[C@H](C)NC(=O)OCc1ccccc1)C(=O)N[C@@H](Cc1ccc(O)cc1)C(=O)N[C@@H](CCC(=O)O)C(N)=O (Cbz-AGESIYE-NH2)
10,3.3 µM,CSCC[C@H](NC(=O)[C@H](CO)NC(=O)[C@H](CCC(=O)O)NC(=O)CNC(=O)[C@H](C)NC(=O)OCc1ccccc1)C(=O)N[C@@H](Cc1ccc(O)cc1)C(=O)N[C@@H](CCC(=O)O)C(N)=O (Cbz-AGESMYE-NH2)
11,12.4 µM,CC(C)[C@H](NC(=O)[C@H](CO)NC(=O)[C@H](CCC(=O)O)NC(=O)CNC(=O)[C@H](C)NC(=O)OCc1ccccc1)C(=O)N[C@@H](Cc1ccc(O)cc1)C(=O)N[C@@H](CCC(=O)O)C(N)=O (Cbz-AGESVYE-NH2)
12,10.5 µM,C[C@H](NC(=O)OCc1ccccc1)C(=O)NCC(=O)N[C@@H](CCC(=O)O)C(=O)N[C@@H](CO)C(=O)N[C@@H](Cc1c[nH]c2ccccc12)C(=O)N[C@@H](Cc1ccc(O)cc1)C(=O)N[C@@H](CCC(=O)O)C(N)=O (Cbz-AGESWYE-NH2)
13,5.07 µM,C[C@H](NC(=O)OCc1ccccc1)C(=O)NCC(=O)N[C@@H](CCC(=O)O)C(=O)N[C@@H](CO)C(=O)N[C@@H](Cc1ccc(O)cc1)C(=O)N[C@@H](Cc1ccc(O)cc1)C(=O)N[C@@H](CCC(=O)O)C(N)=O (Cbz-AGESYYE-NH2)
14,10.1 µM,C[C@H](NC(=O)OCc1ccccc1)C(=O)NCC(=O)N[C@@H](CCC(=O)O)C(=O)N[C@@H](CO)C(=O)N[C@@H](Cc1cccc2ccccc12)C(=O)N[C@@H](Cc1ccc(O)cc1)C(=O)N[C@@H](CCC(=O)O)C(N)=O (Cbz-AGES[1Nal]YE-NH2)
15,3.96 µM,C[C@H](NC(=O)OCc1ccccc1)C(=O)NCC(=O)N[C@@H](CCC(=O)O)C(=O)N[C@@H](CO)C(=O)N[C@@H](Cc1ccc2ccccc2c1)C(=O)N[C@@H](Cc1ccc(O)cc1)C(=O)N[C@@H](CCC(=O)O)C(N)=O (Cbz-AGES[2Nal]YE-NH2)
16,4.01 µM,C[C@H](NC(=O)OCc1ccccc1)C(=O)NCC(=O)N[C@@H](CCC(=O)O)C(=O)N[C@@H](CO)C(=O)N[C@@H](Cc1cccs1)C(=O)N[C@@H](Cc1ccc(O)cc1)C(=O)N[C@@H](CCC(=O)O)C(N)=O (Cbz-AGES[2Thi]YE-NH2)
17,6.86 µM,C[C@H](NC(=O)OCc1ccccc1)C(=O)NCC(=O)N[C@@H](CCC(=O)O)C(=O)N[C@@H](CO)C(=O)N[C@@H](Cc1ccsc1)C(=O)N[C@@H](Cc1ccc(O)cc1)C(=O)N[C@@H](CCC(=O)O)C(N)=O (Cbz-AGES[3Thi]YE-NH2)
18,10.3 µM,C[C@H](NC(=O)OCc1ccccc1)C(=O)NCC(=O)N[C@@H](CCC(=O)O)C(=O)N[C@@H](CO)C(=O)NC1(C(=O)N[C@@H](Cc2ccc(O)cc2)C(=O)N[C@@H](CCC(=O)O)C(N)=O)CCCCCCC1 (Cbz-AGES[Ac8c]YE-NH2)

row,IC50,SMILES
1,25.6 µM,C[C@H](NC(=O)OCc1ccccc1)C(=O)NCC(=O)N[C@@H](CCC(=O)O)C(=O)N[C@@H](CO)C(=O)NC1(C(=O)N[C@@H](Cc2ccc(O)cc2)C(=O)N[C@@H](CCC(=O)O)C(N)=O)Cc2ccccc2C1 (Cbz-AGES[Aic]YE-NH2)
2,6.95 µM,C[C@H](NC(=O)OCc1ccccc1)C(=O)NCC(=O)N[C@@H](CCC(=O)O)C(=O)N[C@@H](CO)C(=O)N[C@@H](Cc1ccco1)C(=O)N[C@@H](Cc1ccc(O)cc1)C(=O)N[C@@H](CCC(=O)O)C(N)=O (Cbz-AGES[Ala(2-furyl)]YE-NH2)
3,16.4 µM,C[C@H](NC(=O)OCc1ccccc1)C(=O)NCC(=O)N[C@@H](CCC(=O)O)C(=O)N[C@@H](CO)C(=O)N[C@@H](Cc1cscn1)C(=O)N[C@@H](Cc1ccc(O)cc1)C(=O)N[C@@H](CCC(=O)O)C(N)=O (Cbz-AGES[Ala(4-thiazolyl)]YE-NH2)
4,1.94 µM,C[C@H](NC(=O)OCc1ccccc1)C(=O)NCC(=O)N[C@@H](CCC(=O)O)C(=O)N[C@@H](CO)C(=O)N[C@@H](CC1CCCCCC1)C(=O)N[C@@H](Cc1ccc(O)cc1)C(=O)N[C@@H](CCC(=O)O)C(N)=O (Cbz-AGES[Ala(cHept)]YE-NH2)
5,0.62 µM,C[C@H](NC(=O)OCc1ccccc1)C(=O)NCC(=O)N[C@@H](CCC(=O)O)C(=O)N[C@@H](CO)C(=O)N[C@@H](CC1CCCC1)C(=O)N[C@@H](Cc1ccc(O)cc1)C(=O)N[C@@H](CCC(=O)O)C(N)=O (Cbz-AGES[Ala(cPent)]YE-NH2)
6,1.26 µM,C[C@H](NC(=O)OCc1ccccc1)C(=O)NCC(=O)N[C@@H](CCC(=O)O)C(=O)N[C@@H](CO)C(=O)N[C@@H](CC1CC1)C(=O)N[C@@H](Cc1ccc(O)cc1)C(=O)N[C@@H](CCC(=O)O)C(N)=O (Cbz-AGES[Ala(cPr)]YE-NH2)
7,1.53 µM,C[C@H](NC(=O)OCc1ccccc1)C(=O)NCC(=O)N[C@@H](CCC(=O)O)C(=O)N[C@@H](CO)C(=O)N[C@@H](CC1CCC1)C(=O)N[C@@H](Cc1ccc(O)cc1)C(=O)N[C@@H](CCC(=O)O)C(N)=O (Cbz-AGES[Cba]YE-NH2)
8,1.3 µM,C[C@H](NC(=O)OCc1ccccc1)C(=O)NCC(=O)N[C@@H](CCC(=O)O)C(=O)N[C@@H](CO)C(=O)N[C@@H](CC1CCCCC1)C(=O)N[C@@H](Cc1ccc(O)cc1)C(=O)N[C@@H](CCC(=O)O)C(N)=O (Cbz-AGES[Cha]YE-NH2)
9,2.95 µM,C[C@H](NC(=O)OCc1ccccc1)C(=O)NCC(=O)N[C@@H](CCC(=O)O)C(=O)N[C@@H](CO)C(=O)N[C@H](C(=O)N[C@@H](Cc1ccc(O)cc1)C(=O)N[C@@H](CCC(=O)O)C(N)=O)C1CCCCC1 (Cbz-AGES[Chg]YE-NH2)
10,4.07 µM,C[C@H](NC(=O)OCc1ccccc1)C(=O)NCC(=O)N[C@@H](CCC(=O)O)C(=O)N[C@@H](CO)C(=O)N[C@H](C(=O)N[C@@H](Cc1ccc(O)cc1)C(=O)N[C@@H](CCC(=O)O)C(N)=O)C1CCCC1 (Cbz-AGES[Gly(cPent)]YE-NH2)
11,3.02 µM,CCCCCCCC[C@H](NC(=O)[C@H](CO)NC(=O)[C@H](CCC(=O)O)NC(=O)CNC(=O)[C@H](C)NC(=O)OCc1ccccc1)C(=O)N[C@@H](Cc1ccc(O)cc1)C(=O)N[C@@H](CCC(=O)O)C(N)=O (Cbz-AGES[Gly(octyl)]YE-NH2)
12,3.64 µM,"C=C(C)C[C@H](NC(=O)[C@H](CO)NC(=O)[C@H](CCC(=O)O)NC(=O)CNC(=O)[C@H](C)NC(=O)OCc1ccccc1)C(=O)N[C@@H](Cc1ccc(O)cc1)C(=O)N[C@@H](CCC(=O)O)C(N)=O (Cbz-AGES[Leu(4,5-dehydro)]YE-NH2)"
13,5.73 µM,C[C@H](NC(=O)OCc1ccccc1)C(=O)NCC(=O)N[C@@H](CCC(=O)O)C(=O)N[C@@H](CO)C(=O)N[C@@H](CCS(C)(=O)=O)C(=O)N[C@@H](Cc1ccc(O)cc1)C(=O)N[C@@H](CCC(=O)O)C(N)=O (Cbz-AGES[Met(O2)]YE-NH2)
14,13.9 µM,C[C@H](NC(=O)OCc1ccccc1)C(=O)NCC(=O)N[C@@H](CCC(=O)O)C(=O)N[C@@H](CO)C(=O)N[C@@H](CC[S+](C)[O-])C(=O)N[C@@H](Cc1ccc(O)cc1)C(=O)N[C@@H](CCC(=O)O)C(N)=O (stereo partly specified) (Cbz-AGES[Met(O)]YE-NH2)
15,4.29 µM,C[C@H](NC(=O)OCc1ccccc1)C(=O)NCC(=O)N[C@@H](CCC(=O)O)C(=O)N[C@@H](CO)C(=O)N[C@H](C(=O)N[C@@H](Cc1ccc(O)cc1)C(=O)N[C@@H](CCC(=O)O)C(N)=O)c1ccccc1 (Cbz-AGES[Phg]YE-NH2)
16,30.8 µM,C#CC[C@H](NC(=O)[C@H](CO)NC(=O)[C@H](CCC(=O)O)NC(=O)CNC(=O)[C@H](C)NC(=O)OCc1ccccc1)C(=O)N[C@@H](Cc1ccc(O)cc1)C(=O)N[C@@H](CCC(=O)O)C(N)=O (Cbz-AGES[Pra]YE-NH2)
17,31.5 µM,C[C@H](NC(=O)OCc1ccccc1)C(=O)NCC(=O)N[C@@H](CCC(=O)O)C(=O)N[C@@H](CO)C(=O)N[C@H](C(=O)N[C@@H](Cc1ccc(O)cc1)C(=O)N[C@@H](CCC(=O)O)C(N)=O)C(C)(C)C (Cbz-AGES[Tle]YE-NH2)
18,5 µM,C[C@H](NC(=O)OCc1ccccc1)C(=O)NCC(=O)N[C@@H](CCC(=O)O)C(=O)N[C@@H](CO)C(=O)N[C@@H](Cc1ccc(Br)s1)C(=O)N[C@@H](Cc1ccc(O)cc1)C(=O)N[C@@H](CCC(=O)O)C(N)=O (Cbz-AGES[X1]YE-NH2)
